Screening data as filed in PubChem BioAssay.
HNF4A DNA FP: change in binding of human HNF4A to DNA, primary screen, biochemical, fluorescence polarization, FITC-DNA; Hepatocyte nuclear factor 4-alpha (Homo sapiens), P41235; 1 h; activity change, % at 10 µM; actives 0.3% (n = 360,000); in the data active means activity change above about 30%, passing the limit was not always enough
CSN deneddyl inh: inhibitors of CSN-mediated cullin deneddylation, primary screen, biochemical, fluorescence polarization, uHTS; Purified CSN, SCF-Nedd8-OG deneddylation; AID 651999, 2013; inhibition, % at 12.5 µM; actives 0.38% (n = 360,000);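 active means pattern-corrected inhibition above about 35%, with an unprinted fluorescence ratio check between 0.5 and 1.5, limit read from the data, passing the limit was not always enough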;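 further: 0% = enzyme with substrate and 100% = substrate without enzyme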
Target sequence (Q92905 whole entry, looked up, one chain of several): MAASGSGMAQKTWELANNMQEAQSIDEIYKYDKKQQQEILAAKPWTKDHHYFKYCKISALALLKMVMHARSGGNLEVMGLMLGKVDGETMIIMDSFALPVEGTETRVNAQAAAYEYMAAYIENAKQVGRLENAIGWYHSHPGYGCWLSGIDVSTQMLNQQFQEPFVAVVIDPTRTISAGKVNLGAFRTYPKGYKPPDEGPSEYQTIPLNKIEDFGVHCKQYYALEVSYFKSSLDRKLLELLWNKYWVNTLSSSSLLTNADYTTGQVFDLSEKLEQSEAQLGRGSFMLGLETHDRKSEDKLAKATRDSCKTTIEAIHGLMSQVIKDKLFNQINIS
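Material: purified human Csn5 enzyme expressed in HEK293T cells / Medium: Tris buffer pH 7.5, NaCl, DTT, Tween-20, trehalose, ovalbumin / Compound dosing: 12.5 µM single point / Schedule: 90 min incubation of compound, enzyme and substrate at room temperature / Signal: fluorescence polarization of the substrate / Control set: no-enzyme wells high, enzyme-with-substrate wells low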
Rpn11 inh: Rpn11 (PSMD14) deubiquitinase inhibitors, primary screen, biochemical, fluorescence polarization, uHTS. 26S proteasome non-ATPase regulatory subunit 14 (Homo sapiens), O00487. human 26S proteasome, Ub4-pepOG fluorescence polarization; 20S core pre-blocked with epoxomicin. calls only at 20 µM. actives 0.59% (n = 360,000). AID 588493, 2011;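 active means inhibition at 20 µM, scaled to each plate's controls, above about 33%, limit read from the data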
Target sequence (O00487 whole entry, looked up): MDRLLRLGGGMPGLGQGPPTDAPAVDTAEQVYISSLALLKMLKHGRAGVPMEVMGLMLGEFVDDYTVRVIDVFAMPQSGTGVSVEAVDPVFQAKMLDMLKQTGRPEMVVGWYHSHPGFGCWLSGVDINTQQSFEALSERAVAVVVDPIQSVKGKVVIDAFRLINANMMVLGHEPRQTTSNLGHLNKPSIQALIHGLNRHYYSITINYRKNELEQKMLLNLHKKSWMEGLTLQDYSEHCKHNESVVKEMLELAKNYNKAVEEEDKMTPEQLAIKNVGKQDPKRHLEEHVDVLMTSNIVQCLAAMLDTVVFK
TPT1 inh: Candida albicans TPT1 enzyme inhibitors, primary screen, biochemical, fluorescence polarization | tRNA 2'-phosphotransferase TPT1 (Candida albicans SC5314) | recombinant caTPT1, FP RNA substrate dephosphorylation | inhibition, % at 5 µM | actives 0.81% (n = 300,000);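 active means inhibition above the mean of all tested compounds plus 3 SD, set per screening campaign, cut at about 24% in these data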;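 further: plate controls were DMSO alone for no effect and ferristatin control at 100 nM for full effect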
Rpn11 confirm: Rpn11 (PSMD14) deubiquitinase inhibitors, confirmation, biochemical, fluorescence polarization, single concentration. shares compounds with Rpn11 inh. purified human 26S proteasome, Ub4-pepOG fluorescence polarization; proteasome pretreated with epoxomicin. inhibition, % at 20 µM. actives 29% (n = 1,900)
MMP-2 inh: MMP-2 enzyme inhibition, confirmation, counter-screen for RPN11 inhibitor project, biochemical, fluorescence, single concentration. recombinant MMP-2, FRET peptide cleavage fluorescence. inhibition, % at 20 µM. shares compounds with Rpn11 inh. AID 602330, 2012. actives 4% (n = 1,900);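 further: human MMP-2 activated beforehand with APMA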
Thrombin inh: bovine thrombin protease inhibition, confirmation, counter-screen for Rpn11 inhibitor project, biochemical, fluorescence polarization, single concentration. shares compounds with Rpn11 inh. bovine thrombin cleavage of Ub4-pepOG. inhibition, % at 20 µM. actives 13% (n = 1,900). AID 602333, 2012;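 active means mean inhibition at least 40% at 20 µM, or signal 3 deviations below plate average, so some actives read negative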;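 further: plate controls were thrombin with DMSO for no effect and buffer wells lacking thrombin for full effect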
An asterisk follows results filed as active; i = inactive; nt = no result given; + = active, no number. Sampled rows, rich in hits. Any-hit rate of the full collection: about 1.5%. Unless noted, no stated cut-off is given here; in the data, active means inhibition above about 40%; inactive means the rest.

SMILES	HNF4A DNA FP	CSN deneddyl inh	Rpn11 inh	TPT1 inh	Rpn11 confirm	MMP-2 inh	Thrombin inh
Cn1c(SCC(=O)NCC2CCCO2)ncc(C(=O)Nc2ccc(Cl)cc2)c1=O (centres undefined)	2.1	8.2	+	2.9	10.6	-47.3	-2.8
CCOc1cccc2sc(NC(=O)c3ccc(Br)s3)nc12	2.1	6.8	+	-1.5	-1.1	7.7	-4.2
CCOC(=O)C1=C(N)n2c(s/c(=C\c3cccnc3)c2=O)=C(C(=O)OC)C1c1cccnc1 (centres undefined)	-0.1	67.4*	+	-3.8	-16.2	-7.1	-23.4
COc1ccc(OCCN(C)C(=O)c2cccc(S(=O)(=O)N(C)c3ccccc3)c2)cc1	-2.3	-1.9	i	nt	nt	nt	nt
CCC1CCCCN1CCCNC(=O)c1ccc(CS(=O)(=O)c2ccccc2C)o1 (centres undefined)	-1.9	0.6	i	1.3	nt	nt	nt
CCCC(=O)N=C1SC2CS(=O)(=O)CC2N1c1ccc(-c2nc3ccc(C)cc3s2)cc1 (centres undefined)	8.0	-0.4	+	5.0	1.5	-25.0	-5.1
CS/C(N)=N/S(=O)(=O)c1ccc(NC(C)=O)cc1	6.1	1.6	i	-1.3	nt	nt	nt
CCCCN1CC(=O)N2[C@H]3c4ccc(OC)cc4OC[C@@H]3[C@H](c3ccccc3)[C@]2(C)C1=O	-12.6	-5.7	i	nt	nt	nt	nt
COCCCn1c(SCc2nc3ccccc3c(=O)[nH]2)nc2ccccc2c1=O	1.1	1.3	+	0.3	-13.4	-22.8	7.8
CCOC(=O)c1c(NC(=O)CN2CCCc3ccccc32)sc(C)c1CC	8.5	7.0	+	4.6	-1.4	-25.6	5.5
N#CCSc1ccccc1NC(=O)COc1ccc(-c2nnco2)cc1	9.7	15.8	+	nt	14.9	-7.2	13.3
COc1ccc(N2CCCC2=N)c(OC)c1	-3.6	2.4	i	-4.0	nt	nt	nt
COc1cccc(C2=CC(c3ccccc3)n3nnnc3N2)c1 (centres undefined)	-4.3	-0.1	i	0.8	nt	nt	nt
COC(=O)c1sc(NC(=O)/C=C/c2ccccc2Cl)nc1C	46.9*	23.3	+	1.9	1.4	-5.6	-12.2
Cc1nc2ccccc2c2oc(C(=O)N3CCC(N4CCCCC4)CC3)cc12	16.2	15.9	+	6.5	18.0	-36.2	1.8
Cc1cc(Br)ccc1OCC(=O)NNC(=O)c1ccc(NC(=O)C2CC2)cc1	3.6	-2.6	+	2.1	14.4	-24.2	-2.1
COc1ccc(-c2oc3c(c2C#CCCCCO)C(OCCO)CC3)cc1 (centres undefined)	8.5	-2.9	nt	nt	nt	nt	nt
Cc1cc(C)n2nc(N)c(N=Nc3ccc4c(c3)OCO4)c2n1	4.6	11.5	+	14.9	37.1	-62.5	36.2
O=C(/C=C/c1ccc(Br)cc1)c1ccc(NC(=O)c2ccco2)cc1	4.1	24.4	+	2.8	3.2	-20.5	1.4
O=C(COC(=O)c1ccco1)NC12CC3CC(CC(C3)C1)C2	0.0	0.8	i	nt	nt	nt	nt
Cn1c(N)c(C(=O)COC(=O)c2cc(-c3ccccc3)nc3ccccc23)c(=O)n(Cc2ccccc2)c1=O	20.0	-0.6	+	5.5	33.4	1.5	20.4
COc1nc(Nc2nc3ccccc3c(=O)[nH]2)nc2ccc(C)cc12	275.2*	7.8	+	-2.5	15.6	-6.1	4.6
O=[N+]([O-])c1cccc(/C=N\N=C2c3ccccc3-c3ccccc32)c1O	-3.9	-3.9	i	-4.8	nt	nt	nt
COc1ccc(CN(C)C(=O)CNC(=O)c2sc3ccccc3c2Cl)c(OC)c1	6.0	-2.3	i	nt	nt	nt	nt
O=C1/C(=C\c2cccnc2)Sc2ccccc21	-0.2	3.0	i	1.7	nt	nt	nt
SMILES	HNF4A DNA FP	CSN deneddyl inh	Rpn11 inh	TPT1 inh	Rpn11 confirm	MMP-2 inh	Thrombin inh
C[C@H]1Cn2cnc(C(=O)Nc3cccc(Cl)c3)c2C(=O)N1	4.0	-1.8	i	nt	nt	nt	nt
Cn1c(C(=O)NCCCN2CCCCCC2)cc2c(=O)n(C)c3ccccc3c21	8.2	15.1	+	-1.7	-7.6	-39.1	-6.5
CCCCn1c(N)c(N(C)C(=O)c2cccc(-n3cnnn3)c2)c(=O)[nH]c1=O	-1.0	-3.2	i	nt	nt	nt	nt
COc1ccc(CCNC(=O)c2cccc(NS(=O)(=O)c3ccccc3F)c2)cc1OC	5.8	-0.2	i	-1.7	nt	nt	nt
S=c1[nH]nc(-c2cc(-c3ccccc3)n[nH]2)n1/N=C/c1ccc(Cl)cc1	-3.0	1.5	i	-0.7	nt	nt	nt
CCc1noc(C)c1C(=O)Nc1cccc(S(=O)(=O)N(C)c2ccccc2)c1	-3.8	3.1	i	2.8	nt	nt	nt
Cc1cc(C)c2c(c1C)C(=O)CCC2	-0.1	-0.1	i	nt	nt	nt	nt
Cc1cccc(-n2c(-c3ccco3)nc3nc4ccccc4nc32)c1	nt	nt	nt	3.6	nt	nt	nt
O=C(N/N=C/c1cc(Br)c(O)c(Br)c1)c1cc2c(ccc3ccccc32)o1	-17.2	12.0	+	nt	59.0*	-6.4	138.9*
Cc1sc2nc3c(SC(C)C(=O)O)cc(C(=O)c4ccccc4O)cn3c(=O)c2c1C (centres undefined)	4.6	2.1	i	11.2	nt	nt	nt
CCc1csc(CNC(=O)C2CCC(=O)N(Cc3cccc(OC)c3)C2)n1 (centres undefined)	-0.7	7.3	i	nt	nt	nt	nt
CCN(CC)c1nc2cc(C)ccc2cc1/C=C(\C#N)C(N)=O	16.8	7.9	+	12.2	14.8	10.8	9.8
COc1ccc(S(=O)(=O)Nc2cccc3c2O[C@H](CN(C)S(=O)(=O)c2cn(C)cn2)[C@@H](C)CN([C@H](C)CO)C3=O)cc1	0.7	-3.5	i	nt	nt	nt	nt
COc1ccc(C2(C)C(C#N)C(=O)NC(=O)C2C#N)cc1 (centres undefined)	-1.5	-0.3	i	nt	nt	nt	nt
CC(C)Cn1c(N)c(C(=O)COC(=O)c2cc(-c3ccco3)nc3ccccc23)c(=O)n(C)c1=O	0.5	31.6	+	16.1	4.2	-37.1	10.2
Cc1onc(-c2ccccc2)c1C(=O)N/N=C/c1cc(Br)c(O)c(Br)c1	-0.7	0.7	+	nt	1.5	31.1	4.2
CCN(CC)c1ccc(C=C2C(=O)OC(c3ccccc3)OC2=O)cc1 (centres undefined)	25.1	14.4	+	6.0	77.4*	5.5	75.7*
Cc1sc2nc(SCC(=O)c3cc(C)n(CC4CCCO4)c3C)n(C(C)C)c(=O)c2c1C (centres undefined)	0.1	-3.3	+	0.5	-5.8	2.2	-3.4
